# Results taken from ChEMBL document CHEMBL1275307, “Design, synthesis and biological evaluation of 1,3,4-oxadiazole derivatives” (2010).
# Legend:
# Format in all cases: functional
# Staphylococcus aureus = experiment: Antimicrobial activity against Staphylococcus aureus ATCC 25923 after 24 hrs by disk diffusion method
# Summary of the method: (§1)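 Paper discs (6.25 mm diameter; Whatman no.1, dry-heat sterilized 140 °C, 1 h) soaked in test compound at a known concentration, placed on nutrient agar seeded with organism; solvent and growth controls plus ciprofloxacin standard included. Plates inverted, incubated 24 h at 37 °C; inhibition zone diameters measured and compared with controls.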
# [1] = system: Staphylococcus epidermidis; experiment: Antimicrobial activity against Staphylococcus epidermidis ATCC 12228 after 24 hrs by disk diffusion method; summary of the method: as §1
# Escherichia coli = experiment: Antimicrobial activity against Escherichia coli MTCC 443 after 24 hrs by disk diffusion method; summary of the method: as §1
Structure (SMILES),inhibition zone (IZ) (Staphylococcus aureus),inhibition zone (IZ) [1],inhibition zone (IZ) (Escherichia coli)
S=c1[nH]nc(-c2ccccc2)o1,22 mm,18 mm,20 mm
CC(=O)Oc1ccccc1-c1nnc(S)o1,24 mm,26 mm,25 mm
Cc1ccc(-c2nnc(S)o2)cc1,20 mm,16 mm,19 mm
Sc1nnc(-c2cccnc2)o1,25 mm,26 mm,21 mm
Cc1ccc(-c2nnc(-c3ccccc3O)o2)cc1,20 mm,22 mm,19 mm
Cc1ccccc1-c1nnc(-c2ccccc2O)o1,23 mm,24 mm,23 mm
Oc1ccccc1-c1nnc(-c2ccccc2)o1,21 mm,18 mm,19 mm
c1ccc(-c2nnc(-c3cccnc3)o2)cc1,24 mm,25 mm,24 mm
Oc1ccccc1-c1nnc(Cc2ccc3ccccc3c2)o1,23 mm,25 mm,21 mm
Oc1ccccc1-c1nnc(S)o1,24 mm,22 mm,18 mm
O=C(O)c1cn(C2CC2)c2cc(N3CCNCC3)c(F)cc2c1=O [CIPROFLOXACIN],29 mm,30 mm,–
